# Active and inactive are the calls of the source. The calls are words filed in the database; no cut-off is given here.
# Test system: Mus musculus
# Test: Compound was tested for antileukemic activity in P388 leukemia mice when administered a dose of 100 mg/kg/day; IA means inactive
# Type: functional, organism-based
# Outline: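 BDF1 male mice, eight per group, implanted ip with 10⁶ P388 leukemia cells. Drug given ip in 0.5 mL saline. Schedules varied between groups; the 100 mg/kg/day regimen was dosed qd 1-9.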
smiles,measurement,value
Nc1ncnc2c1ncn2[C@@H]1C[C@H](CO)[C@@H](O)[C@H]1O,Activity,inactive
